According to ChEMBL document CHEMBL1152990, “The mechanism of action of beta-D-2'-deoxy-2'-fluoro-2'-C-methylcytidine involves a second metabolic pathway leading to beta-D-2'-deoxy-2'-fluoro-2'-C-methyluridine 5'-triphosphate, a potent inhibitor of the hepatitis C virus RNA-dependent RNA polymerase” (Antimicrob Agents Chemother, 2008):

Columns and labels:
Hepatitis C virus [1] = experiment: Antiviral activity against wild type HCV infected in human HuH7 cells assessed as inhibition of viral RNA replication after 4 days by replicon assay in absence of DCTD inhibitor zedularine; format: functional, Hepacivirus hominis; conditions: Huh-7, 96 h
Procedure, shortened: (§1)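 Clone A Huh-7 replicon cells at 1,500 cells/well, without G418. Threefold serial compound dilutions were given with or without 100 μM zebularine, for 4 days at 37°C in 5% CO2. Replicon RNA was quantified by single-step multiplex RT-PCR, and activity was taken as ΔCT relative to the no-drug control.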

Hepatitis C virus [2] = experiment: Antiviral activity against HCV harboring NS5B polymerase S282T mutation infected in human HuH7 cells assessed as inhibition of viral RNA replication after 4 days by replicon assay in absence of DCTD inhibitor zedularine; format: functional, Hepacivirus hominis; conditions: Huh-7, 96 h
Procedure, shortened: (§2)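 Huh-7 clone A subgenomic replicon cells carrying NS5B S282T (selected by serial passage with 2′-C-methyladenosine) were seeded at 1,500 cells/well without G418. Threefold compound dilutions were added alone or with 100 μM zebularine, followed by 4 days at 37°C, 5% CO2. Replicon RNA was quantified by single-step multiplex RT-PCR, and activity was taken as ΔCT versus the no-drug control to give EC90.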

Hepatitis C virus [3] = experiment: Antiviral activity against wild type HCV infected in human HuH7 cells assessed as inhibition of viral RNA replication after 4 days by replicon assay in presence of 100 uM DCTD inhibitor zedularine; format: functional, Hepacivirus hominis; conditions: Huh-7, 96 h; procedure, shortened: as §1
Hepatitis C virus [4] = experiment: Antiviral activity against HCV harboring NS5B polymerase S282T mutation infected in human HuH7 cells assessed as inhibition of viral RNA replication after 4 days by replicon assay in presence of 100 uM DCTD inhibitor zedularine; format: functional, Hepacivirus hominis; conditions: Huh-7, 96 h; procedure, shortened: as §2
Hepatitis C virus [5] = experiment: Ratio of EC90 for wild type HCV in viral replicon RNA-containing human HuH7 cells in absence of zedularine to EC90 wild type HCV in viral replicon RNA-containing human HuH7 cells in presence of zedularine; format: functional, Hepacivirus hominis, Huh-7; procedure, shortened: as §1
Hepatocyte [6] = experiment: Metabolic stability in human hepatocytes assessed as PSI-6130 triphosphate half life at 2 uM
Hepatocyte [7] = experiment: Metabolic stability in human hepatocytes assessed as RO2433 triphosphate half life at 2 uM; format: ADME, cell-based, Liver
[8] = Activity of wild type HCV NS5B polymerase; parameters: species or system Hepacivirus hominis
Procedure, shortened: (§3)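 De novo RNA synthesis by NS5B lacking 21 C-terminal residues, in 50 mM HEPES pH 7.5 with 5 mM MgCl2 and 2 mM DTT at 27°C. Template was unprimed minus-IRES RNA, 2.8 μg each of enzyme and template. CTP 10 μM, ATP and GTP 100 μM; 32P-UTP and inhibitor were varied. Aliquots were quenched with EDTA/NaCl/citrate.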

[9] = Inhibition of wild type HCV NS5B polymerase assessed as incorporation of [alpha32P]UTP into newly synthesized RNA by liquid scintillation counting; parameters: species or system Hepacivirus hominis; procedure, shortened: as §3
[10] = molecular target: RNA-directed RNA polymerase (Hepacivirus hominis, UniProt O39930, S282T); experiment: Inhibition of HCV NS5B polymerase S282T mutant assessed as incorporation of [alpha32P]UTP into newly synthesized RNA by liquid scintillation counting
Chain of RNA-directed RNA polymerase (O39930 entry or part of it S282T): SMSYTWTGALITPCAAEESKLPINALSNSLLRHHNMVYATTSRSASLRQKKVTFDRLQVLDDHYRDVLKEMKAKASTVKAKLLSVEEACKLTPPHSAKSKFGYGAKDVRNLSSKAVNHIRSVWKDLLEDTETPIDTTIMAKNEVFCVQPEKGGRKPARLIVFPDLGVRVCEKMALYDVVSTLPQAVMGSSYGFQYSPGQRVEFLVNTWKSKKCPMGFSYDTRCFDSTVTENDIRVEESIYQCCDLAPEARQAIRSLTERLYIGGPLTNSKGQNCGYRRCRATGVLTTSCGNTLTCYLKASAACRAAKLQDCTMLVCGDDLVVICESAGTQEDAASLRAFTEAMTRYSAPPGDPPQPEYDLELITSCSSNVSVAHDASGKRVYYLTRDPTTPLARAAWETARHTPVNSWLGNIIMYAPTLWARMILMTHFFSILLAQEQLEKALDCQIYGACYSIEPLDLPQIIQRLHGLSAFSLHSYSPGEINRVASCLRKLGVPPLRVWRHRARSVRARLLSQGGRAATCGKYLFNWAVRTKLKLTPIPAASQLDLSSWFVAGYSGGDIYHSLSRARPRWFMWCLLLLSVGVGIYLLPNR
Procedure, shortened: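 S282T NS5B (C-terminal Δ21, E. coli-expressed) de novo RNA synthesis on an unprimed minus-IRES template at 27°C in 50 mM HEPES pH 7.5 with 5 mM MgCl2 and 2 mM DTT. CTP, ATP and GTP were fixed at 10, 100 and 100 μM, and 32P-UTP and inhibitor were varied. Timed aliquots were quenched with EDTA/NaCl/citrate stop solution. Steady-state competitive inhibition gave the Ki.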

Hepatocyte [11] = experiment: Metabolic stability in human hepatocytes assessed as RO2433 triphosphate half life at 2 uM
[12] = Drug metabolism in HCV subgenomic replicon RNA-containing human HuH7 cells assessed as PSI-6130 nucleotide monophosphate level per 10 '6 cells at 5 uM after 48 hrs by HPLC analysis in absence of DCTD inhibitor zedularine; format: ADME, cell-based; conditions: huh-7, 48 h
Procedure, shortened: (§4)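 Clone A Huh-7 replicon cells were grown overnight in DMEM with 10% FBS. They were then exposed to 5 μM [3H]PSI-6130 with 0, 50 or 100 μM zebularine for 48 h at 37°C. Cells were washed, trypsinized, counted and extracted in cold 60% methanol. Nucleotides were separated by SAX HPLC (0–100% buffer B over 90 min) with radiometric flow detection.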

[13] = Drug metabolism in HCV subgenomic replicon RNA-containing human HuH7 cells assessed as PSI-6130 nucleotide monophosphate level per 10 '6 cells at 5 uM after 48 hrs by HPLC analysis in presence of 50 uM DCTD inhibitor zedularine; format: ADME, cell-based; conditions: huh-7, 48 h; procedure, shortened: as §4
[14] = Drug metabolism in HCV subgenomic replicon RNA-containing human HuH7 cells assessed as PSI-6130 nucleotide monophosphate level per 10 '6 cells at 5 uM after 48 hrs by HPLC analysis in presence of 100 uM DCTD inhibitor zedularine; format: ADME, cell-based; conditions: huh-7, 48 h; procedure, shortened: as §4
[15] = Drug metabolism in HCV subgenomic replicon RNA-containing human HuH7 cells assessed as PSI-6130 nucleotide diphosphate level per 10 '6 cells at 5 uM after 48 hrs by HPLC analysis in absence of DCTD inhibitor zedularine; format: ADME, cell-based; conditions: huh-7, 48 h; procedure, shortened: as §4
[16] = Drug metabolism in HCV subgenomic replicon RNA-containing human HuH7 cells assessed as PSI-6130 nucleotide diphosphate level per 10 '6 cells at 5 uM after 48 hrs by HPLC analysis in presence of 50 uM DCTD inhibitor zedularine; format: ADME, cell-based; conditions: huh-7, 48 h; procedure, shortened: as §4
[17] = Drug metabolism in HCV subgenomic replicon RNA-containing human HuH7 cells assessed as PSI-6130 nucleotide diphosphate level per 10 '6 cells at 5 uM after 48 hrs by HPLC analysis in presence of 100 uM DCTD inhibitor zedularine; format: ADME, cell-based; conditions: huh-7, 48 h; procedure, shortened: as §4
[18] = Drug metabolism in HCV subgenomic replicon RNA-containing human HuH7 cells assessed as PSI-6130 nucleotide triphosphate level per 10 '6 cells at 5 uM after 48 hrs by HPLC analysis in absence of DCTD inhibitor zedularine; format: ADME, cell-based; conditions: huh-7, 48 h; procedure, shortened: as §4
[19] = Drug metabolism in HCV subgenomic replicon RNA-containing human HuH7 cells assessed as PSI-6130 nucleotide triphosphate level per 10 '6 cells at 5 uM after 48 hrs by HPLC analysis in presence of 50 uM DCTD inhibitor zedularine; format: ADME, cell-based; conditions: huh-7, 48 h; procedure, shortened: as §4
[20] = Drug metabolism in HCV subgenomic replicon RNA-containing human HuH7 cells assessed as PSI-6130 nucleotide triphosphate level per 10 '6 cells at 5 uM after 48 hrs by HPLC analysis in presence of 100 uM DCTD inhibitor zedularine; format: ADME, cell-based; conditions: huh-7, 48 h; procedure, shortened: as §4
[21] = Drug metabolism in HCV subgenomic replicon RNA-containing human HuH7 cells assessed as RO2433 nucleotide monophosphate level per 10 '6 cells at 5 uM after 48 hrs by HPLC analysis in absence of DCTD inhibitor zedularine; format: ADME, cell-based; conditions: huh-7, 48 h; procedure, shortened: as §4
[22] = Drug metabolism in HCV subgenomic replicon RNA-containing human HuH7 cells assessed as RO2433 nucleotide monophosphate level per 10 '6 cells at 5 uM after 48 hrs by HPLC analysis in presence of 50 uM DCTD inhibitor zedularine; format: ADME, cell-based; conditions: huh-7, 48 h; procedure, shortened: as §4
[23] = Drug metabolism in HCV subgenomic replicon RNA-containing human HuH7 cells assessed as RO2433 nucleotide monophosphate level per 10 '6 cells at 5 uM after 48 hrs by HPLC analysis in presence of 100 uM DCTD inhibitor zedularine; format: ADME, cell-based; conditions: huh-7, 48 h; procedure, shortened: as §4
[24] = Drug metabolism in HCV subgenomic replicon RNA-containing human HuH7 cells assessed as RO2433 nucleotide diphosphate level per 10 '6 cells at 5 uM after 48 hrs by HPLC analysis in absence of DCTD inhibitor zedularine; format: ADME, cell-based; conditions: huh-7, 48 h; procedure, shortened: as §4
[25] = Drug metabolism in HCV subgenomic replicon RNA-containing human HuH7 cells assessed as RO2433 nucleotide diphosphate level per 10 '6 cells at 5 uM after 48 hrs by HPLC analysis in presence of 50 uM DCTD inhibitor zedularine; format: ADME, cell-based; conditions: huh-7, 48 h; procedure, shortened: as §4
[26] = Drug metabolism in HCV subgenomic replicon RNA-containing human HuH7 cells assessed as RO2433 nucleotide diphosphate level at 5 uM after 48 hrs by HPLC analysis in presence of 100 uM DCTD inhibitor zedularine; format: ADME, cell-based; conditions: huh-7, 48 h; procedure, shortened: as §4
[27] = Drug metabolism in HCV subgenomic replicon RNA-containing human HuH7 cells assessed as RO2433 nucleotide triphosphate level per 10 '6 cells at 5 uM after 48 hrs by HPLC analysis in absence of DCTD inhibitor zedularine; format: ADME, cell-based; conditions: huh-7, 48 h; procedure, shortened: as §4
[28] = Drug metabolism in HCV subgenomic replicon RNA-containing human HuH7 cells assessed as RO2433 nucleotide triphosphate level per 10 '6 cells at 5 uM after 48 hrs by HPLC analysis in presence of 50 uM DCTD inhibitor zedularine; format: ADME, cell-based; conditions: huh-7, 48 h; procedure, shortened: as §4
[29] = Drug metabolism in HCV subgenomic replicon RNA-containing human HuH7 cells assessed as RO2433 nucleotide triphosphate level per 10 '6 cells at 5 uM after 48 hrs by HPLC analysis in presence of 100 uM DCTD inhibitor zedularine; format: ADME, cell-based; conditions: huh-7, 48 h; procedure, shortened: as §4
Hepatitis C virus [30] = experiment: Antiviral activity against wild type HCV infected in human HuH7 cells assessed as inhibition of viral RNA replication after 4 days by replicon assay; format: functional, Hepacivirus hominis; conditions: Huh-7, 96 h
Procedure, shortened: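 Wild-type HCV subgenomic replicon Huh-7 cells (clone A) were plated at 1,500 cells/well in G418-free medium with threefold serial compound dilutions and incubated for 4 days at 37°C, 5% CO2. Replicon RNA was extracted and measured by single-step multiplex RT-PCR. Activity was calculated as the CT shift from the no-drug control, with EC90 derived.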

[31] = Cytotoxicity against HCV subgenomic replicon RNA-containing human HuH7 cells at > 400 uM; format: cell-based; conditions: huh-7

C[C@@]1(F)[C@H](O)[C@@H](CO)O[C@H]1n1ccc(N)nc1=O
EC90 (Hepatitis C virus [1]): 4.9 µM | EC90 (Hepatitis C virus [2]): 23.8 µM | EC90 (Hepatitis C virus [3]): 2.1 µM | EC90 (Hepatitis C virus [4]): 8.9 µM | Ratio (Hepatitis C virus [5]): 2.3 | t1/2 (Hepatocyte [6]): 4.7 h

C[C@@]1(F)[C@H](O)[C@@H](CO)O[C@H]1n1ccc(=O)[nH]c1=O
EC90 (Hepatitis C virus [1]): > 100 µM | Activity (Hepatocyte [7]): Not Active

COC(=O)[C@H](C)NP(=O)(OC[C@H]1O[C@@H](n2ccc(=O)[nH]c2=O)[C@](C)(F)[C@@H]1O)Oc1ccccc1 (stereo partly specified)
EC90 (Hepatitis C virus [1]): 1.6 µM | EC90 (Hepatitis C virus [2]): 34.7 µM

C[C@@]1(F)[C@H](O)[C@@H](COP(=O)(O)OP(=O)(O)OP(=O)(O)O)O[C@H]1n1ccc(=O)[nH]c1=O [GS-461203]
Km [8]: 0.068 µM | Ki [9]: 0.42 µM | Ki [10]: 22 µM | t1/2 (Hepatocyte [11]): 38 h

C[C@@]1(F)[C@H](O)[C@@H](COP(=O)(O)OP(=O)(O)OP(=O)(O)O)O[C@H]1n1ccc(N)nc1=O [PSI-6130-TP]
Ki [9]: 0.059 µM | Ki [10]: 0.31 µM

O=c1ncccn1[C@@H]1O[C@H](CO)[C@@H](O)[C@H]1O [ZEBULARINE]
Activity [12]: 0.65 pmol | Activity [13]: 1.04 pmol | Activity [14]: 1.26 pmol | Activity [15]: 3.3 pmol | Activity [16]: 5.48 pmol | Activity [17]: 6.61 pmol | Activity [18]: 11.53 pmol | Activity [19]: 28.62 pmol | Activity [20]: 31.74 pmol | Activity [21]: 0.79 pmol | Activity [22]: 0.27 pmol | Activity [23]: 0.22 pmol | Activity [24]: 4.79 pmol | Activity [25]: 1.33 pmol | Activity [26]: 0.88 pmol | Activity [27]: 11.51 pmol | Activity [28]: 5.62 pmol | Activity [29]: 3.53 pmol | EC90 (Hepatitis C virus [30]): > 400 µM | Activity [31]: 50%
